Source: ChEMBL document CHEMBL1131314, “New cyclooxygenase-2/5-lipoxygenase inhibitors. 1. 7-tert-buty1-2,3-dihydro-3,3-dimethylbenzofuran derivatives as gastrointestinal safe antiinflammatory and analgesic agents: discovery and variation of the 5-keto substituent” (J Med Chem, 1998)

What was measured:
[1] = test system: Mus musculus; assay: % reduction in phenylquinone-induced abdominal constriction (PAC) at po (peroral) dose of 70 mg/kg in mice; assay type: functional, Abdomen
[2] = test system: Rattus norvegicus; assay: Carrageenan paw edema index (CPE index) as ratio of the reduction in paw volume relative to tebufelone at a po (peroral) dose of 50 mg/kg.; assay type: functional
[3] = biological target: T1, Prostaglandin G/H synthase 2 (Homo sapiens, UniProt P35354)
T1 sequence (P35354 whole entry): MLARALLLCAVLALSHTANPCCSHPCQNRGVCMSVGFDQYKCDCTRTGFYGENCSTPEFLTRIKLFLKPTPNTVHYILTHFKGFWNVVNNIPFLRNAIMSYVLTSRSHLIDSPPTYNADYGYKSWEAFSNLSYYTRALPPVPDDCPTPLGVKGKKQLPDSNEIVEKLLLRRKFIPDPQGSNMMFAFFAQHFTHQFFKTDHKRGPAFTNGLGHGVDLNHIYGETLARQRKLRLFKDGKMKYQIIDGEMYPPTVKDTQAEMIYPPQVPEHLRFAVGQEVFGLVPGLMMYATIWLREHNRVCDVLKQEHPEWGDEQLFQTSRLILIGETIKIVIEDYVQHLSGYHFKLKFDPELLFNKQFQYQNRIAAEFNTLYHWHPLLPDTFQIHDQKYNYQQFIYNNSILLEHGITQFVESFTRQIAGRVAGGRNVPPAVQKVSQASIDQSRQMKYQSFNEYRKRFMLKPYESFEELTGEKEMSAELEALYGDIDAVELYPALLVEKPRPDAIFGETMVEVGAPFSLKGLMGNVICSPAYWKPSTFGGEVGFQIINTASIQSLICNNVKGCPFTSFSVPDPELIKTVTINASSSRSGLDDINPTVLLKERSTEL

[4] = biological target: T2, Prostaglandin G/H synthase 1 (Homo sapiens, UniProt P23219); assay: Concentration (in uM) to inhibit 50% of Prostaglandin G/H synthase 1 (COX-1) and is expressed in IC50.
Method in brief: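 Human platelet microsomal fraction as enzyme, stored at -70 °C. Run 5 min at 37 °C, started by enzyme, stopped with HCl. PGF2α read by EIA, duplicates. IC50 taken from the percent-inhibition versus concentration curve.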

[5] = biological target: T2, Prostaglandin G/H synthase 1; assay: Tested for selectivity for inhibition of human platelet derived COX-1 and recombinant human COX-2
Method in brief: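 COX-1 was microsomes from human platelet concentrate and COX-2 was a sonicated lysate of Sf9 cells infected with baculovirus carrying human COX-2 cDNA. Each enzyme was added to AA (33 µM) and SnCl2 (0.5 mg/mL) in 50 mM Tris-HCl pH 7.5 and run 5 min at 37 °C, then stopped with HCl. PGF2α was measured by EIA, in duplicate. The value is IC50 COX-1/IC50 COX-2.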

[6] = organism: Mus musculus; assay: The compound was tested for the concentration to inhibit 50% of phenylquinone-induced abdominal constriction (PAC).; assay type: functional; details: Abdomen
[7] = biological target: Arachidonate 5-lipoxygenase (Rattus norvegicus); assay: The compound was tested for the concentration (in uM) to inhibit 50% of 5-Lipoxygenase (5-LOX) and is expressed in IC50.
[8] = test system: Mus musculus; assay: Compound was tested for % reduction in phenylquinone-induced abdominal constriction (PAC) at po (peroral) dose of 70 mg/kg in mice; assay type: functional; details: Abdomen

T2 sequence (P23219 whole entry): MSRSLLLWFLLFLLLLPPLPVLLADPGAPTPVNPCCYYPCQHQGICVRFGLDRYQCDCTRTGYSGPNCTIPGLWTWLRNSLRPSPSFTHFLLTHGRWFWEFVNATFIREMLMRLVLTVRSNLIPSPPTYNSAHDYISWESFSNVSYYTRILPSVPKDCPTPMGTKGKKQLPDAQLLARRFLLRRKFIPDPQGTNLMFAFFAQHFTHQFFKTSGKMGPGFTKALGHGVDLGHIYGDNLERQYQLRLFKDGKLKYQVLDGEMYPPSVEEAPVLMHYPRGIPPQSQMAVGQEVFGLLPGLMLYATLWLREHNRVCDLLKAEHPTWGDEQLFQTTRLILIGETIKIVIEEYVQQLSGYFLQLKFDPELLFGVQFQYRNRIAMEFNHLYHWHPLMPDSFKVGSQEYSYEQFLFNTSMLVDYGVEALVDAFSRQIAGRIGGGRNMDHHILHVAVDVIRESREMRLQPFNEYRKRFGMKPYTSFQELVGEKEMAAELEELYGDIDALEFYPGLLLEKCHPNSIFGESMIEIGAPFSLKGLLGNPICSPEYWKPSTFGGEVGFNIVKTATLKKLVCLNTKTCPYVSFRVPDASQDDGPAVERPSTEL

| SMILES | CPE index [2] | IC50 [3] [nM] | IC50 [4] [nM] | other results |
| --- | --- | --- | --- | --- |
| CSCC(=O)c1cc(C(C)(C)C)c2c(c1)C(C)(C)CO2 | 1.77 |  |  | Reduction [1]: 35% |
| CCCC(=O)c1cc(C(C)(C)C)c2c(c1)C(C)(C)CO2 |  | 95 | 95 | Reduction [1]: 85% |
| CC(C)(C)c1cc(C(=O)CC2CC2)cc2c1OCC2(C)C | 1.06 |  |  |  |
| CC(=O)OCC(=O)c1cc(C(C)(C)C)c2c(c1)C(C)(C)CO2 | 0.21 |  |  |  |
| COCCOCC(=O)c1cc(C(C)(C)C)c2c(c1)C(C)(C)CO2 | 0.52 |  |  |  |
| C#CCCCC(=O)c1cc(C(C)(C)C)c(O)c(C(C)(C)C)c1 [TEBUFELONE] |  | 100 | 250 |  |
| CC(C)(C)c1cc(C(=O)CSCC2CC2)cc2c1OCC2(C)C | 0.62 | 400 | 650 | Selectivity [5]: 1.6; Reduction [1]: 54% |
| CC(C)(C)c1cc(C(=O)c2ccccc2)cc2c1OCC2(C)C |  | 7 | 150 | Reduction [1]: 34% |
| CC(=O)c1cc(C(C)(C)C)c2c(c1)C(C)(C)CO2 | 0.92 |  |  | Reduction [1]: 78% |
| CN(CC(=O)c1cc(C(C)(C)C)c2c(c1)C(C)(C)CO2)CC1CC1 | 0.38 | 2500 | 30000 |  |
| CC(C)(C)c1cc(C(=O)CS(=O)(=O)CC2CC2)cc2c1OCC2(C)C | 0 | 2000 | 5000 | Selectivity [5]: 2.5 |
| CC(C)(C)c1cc(C(=O)/C=C/CC2CC2)cc2c1OCC2(C)C | 0.18 | 250 | 800 |  |
| CC(C)(C)c1cc(C(=O)c2ccccc2Cl)cc2c1OCC2(C)C | 0 |  |  |  |
| CC(C)(C)c1cc(C(=O)CCC2CC2)cc2c1OCC2(C)C | 0.18 |  |  | Reduction [1]: 58% |
| CC(C)(C)c1cc(C(=O)c2ccc(F)cc2)cc2c1OCC2(C)C | 0.52 |  |  |  |
| CC(C)(C)c1cc(C(=O)C2CCCCC2)cc2c1OCC2(C)C | 0.36 |  |  |  |
| CC(C)(C)c1cc(C(=O)C2CCCC2)cc2c1OCC2(C)C | 0.65 |  |  | Reduction [1]: 56% |
| CC(C)(C)c1cc(C(=O)C2CC2)cc2c1OCC2(C)C | 0.67 |  |  | Reduction [1]: 85% |

| SMILES | CPE index [2] | IC50 [3] [nM] | IC50 [4] [nM] | other results |
| --- | --- | --- | --- | --- |
| CN(C)CCC(=O)c1cc(C(C)(C)C)c2c(c1)C(C)(C)CO2 | 0.32 |  |  |  |
| CSCCC(=O)c1cc(C(C)(C)C)c2c(c1)C(C)(C)CO2 | 0.7 |  |  |  |
| C[S+]([O-])CC(=O)c1cc(C(C)(C)C)c2c(c1)C(C)(C)CO2 (centres undefined) | 1.01 |  |  | ED50 [6]: 20 mg/kg |
| CC(C)C(=O)c1cc(C(C)(C)C)c2c(c1)C(C)(C)CO2 | 1.25 |  |  | ED50 [6]: 22 mg/kg |
| CC(C)(C)C(=O)c1cc(C(C)(C)C)c2c(c1)C(C)(C)CO2 | 0.3 |  |  |  |
| CCCCCC(=O)c1cc(C(C)(C)C)c2c(c1)C(C)(C)CO2 | 0.4 | 90 | > 10000 | Selectivity [5]: > 111 |
| CC(C)(C)c1cc(C(=O)CS(C)(=O)=O)cc2c1OCC2(C)C | 0 |  |  |  |
| CC(O)c1cc(C(C)(C)C)c2c(c1)C(C)(C)CO2 (centres undefined) | 0 |  |  |  |
| CC(C)(Cl)CC(=O)c1cc(C(C)(C)C)c2c(c1)C(C)(C)CO2 | 1.2 | 100 | 1000 | IC50 [7]: 8000 nM; ED50 [8]: 16 mg/kg |
| CC(C)CCCC(=O)c1cc(C(C)(C)C)c2c(c1)C(C)(C)CO2 | 0.36 | 4500 | 15000 | Selectivity [5]: 3.3; IC50 [7]: 15000 nM |
| CCC(=O)c1cc(C(C)(C)C)c2c(c1)C(C)(C)CO2 | 1.14 |  |  | ED50 [6]: 20 mg/kg |
| C#CCCCC(=O)c1cc(C(C)(C)C)c2c(c1)C(C)(C)CO2 |  | 15 | 60 |  |
| CC(=O)SCC(=O)c1cc(C(C)(C)C)c2c(c1)C(C)(C)CO2 | 0.95 |  |  | Reduction [1]: 64% |
| CC(C)=CC(=O)c1cc(C(C)(C)C)c2c(c1)C(C)(C)CO2 | 1.22 |  |  | Reduction [1]: 50% |
| CCCCC(=O)c1cc(C(C)(C)C)c2c(c1)C(C)(C)CO2 |  | 40 | 2000 |  |
| CC(C)(C)c1cccc2c1OCC2(C)C | 0.31 |  |  |  |
| CC(C)(C)c1cc(C(=O)CCCC2CC2)cc2c1OCC2(C)C |  | 220 | 7000 |  |
| CC(C)(C)c1cc(C(=O)C[S+]([O-])CC2CC2)cc2c1OCC2(C)C (centres undefined) | 0.04 | 4000 | 20000 | Selectivity [5]: 5 |
